Among the data in ChEMBL document CHEMBL1149287, “Synthetic bryostatin analogues activate the RasGRP1 signaling pathway” (J Med Chem, 2004) are Activity values, retold here.

Assay [1] has as its system Lymphocyte. As to the kind of experiment: Induction of T cell activation marker CD69 expression in concanavalin-A activated CD8+ mouse spleen lymphocytes. The class given is functional, tissue-based.
In assay [2] the test system is Rat2. As to the kind of experiment: Induction of increase in Ras-GTP level in Rat2 cells expressing human […] at 100 nM. The class given is functional, cell-based. The gist of the method:
(§1)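 Rat2 fibroblasts (DMEM, 10% FBS) stably carrying retroviral pBabePuro, empty or with human RasGRP1 cDNA, exposed 10 min to 100 nM DAG analogue or DMSO vehicle. Ras-GTP measured by Ras-binding-domain pulldown with pan-Ras immunoblot; phospho-Erk p44/p42 and total Ras by immunoblot.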

The subject of assay [3] is Thymocyte. In words: Activation of ERK in knockout mouse RasGRP1- mutant thymocytes. The format is functional, cell-based. The gist of the method:
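Thymocytes isolated in RPMI 1640 with 10% FBS from young wild-type or RasGRP1 knockout mice, given DMSO or DAG analogue for 10 min, then lysed and immunoblotted for phospho-Erk p44/p42.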

Assay [4] concerns Jurkat. As to the kind of experiment: Induction of T cell activation marker CD69 expression in Jurkat T cells at 100 nM. The class given is functional, cell-based. The conditions noted are these: Homo sapiens. The gist of the method:
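Jurkat T cells kept in RPMI with 10% FBS, incubated overnight with 100 nM DAG analogue or DMSO, fixed in 2% paraformaldehyde, stained with PE-anti-CD69, surface CD69 read by FACS.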

Assay [5] relates to PBL. In words: Induction of T cell activation marker CD69 expression in PBL cells. The class given is functional, cell-based. The following applies: Homo sapiens. The gist of the method:
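Human peripheral blood lymphocytes from a healthy donor, isolated on Ficoll-hypaque, treated immediately overnight in RPMI with 100 nM DAG analogue or DMSO; fixed in 2% paraformaldehyde, co-stained for CD4 (FITC) and CD69 (PE), analysed by flow cytometry.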

The test system of assay [6] is Rat2. As to the kind of experiment: Accumulation of Ras-GTP level in Rat2 cells expressing empty pBabePuro vector. The class given is functional, cell-based. The conditions noted are these: Rattus norvegicus. The gist of the method: as §1
Assay [7] has as its system Lymphocyte. In words: Induction of T cell activation marker CD69 expression in concanavalin-A activated CD4+ mouse spleen lymphocytes. The class given is functional, tissue-based.
In assay [8] the target is T1, RAS guanyl-releasing protein 1 (Homo sapiens) (UniProt O95267).
T1 sequence (whole entry): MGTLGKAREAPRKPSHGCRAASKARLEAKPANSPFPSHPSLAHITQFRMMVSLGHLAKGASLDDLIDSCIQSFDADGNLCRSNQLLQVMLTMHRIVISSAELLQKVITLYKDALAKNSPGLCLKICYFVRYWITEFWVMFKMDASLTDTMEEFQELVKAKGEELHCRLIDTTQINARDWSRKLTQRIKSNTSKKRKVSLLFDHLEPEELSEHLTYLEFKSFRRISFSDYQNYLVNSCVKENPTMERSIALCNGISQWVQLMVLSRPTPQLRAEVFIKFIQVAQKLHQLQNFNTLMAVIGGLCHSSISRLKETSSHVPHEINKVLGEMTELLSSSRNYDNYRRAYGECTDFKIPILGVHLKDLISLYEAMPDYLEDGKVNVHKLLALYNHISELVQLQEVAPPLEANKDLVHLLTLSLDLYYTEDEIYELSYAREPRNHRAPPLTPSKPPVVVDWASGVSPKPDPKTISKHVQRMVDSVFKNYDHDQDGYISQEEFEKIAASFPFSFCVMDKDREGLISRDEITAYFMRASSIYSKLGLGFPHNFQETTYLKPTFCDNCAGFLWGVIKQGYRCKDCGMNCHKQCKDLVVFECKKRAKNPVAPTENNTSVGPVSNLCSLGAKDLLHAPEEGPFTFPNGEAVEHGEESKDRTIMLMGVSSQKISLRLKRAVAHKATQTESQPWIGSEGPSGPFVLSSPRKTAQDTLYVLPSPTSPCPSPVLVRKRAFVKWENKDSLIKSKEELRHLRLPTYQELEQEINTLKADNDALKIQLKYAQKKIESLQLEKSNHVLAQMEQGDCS
In words: Induction of translocation of RasGRP1 to plasma membrane in HEK293 cells. The format is cell-based. The procedure, abridged:
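HEK-293 cells on glass coverslips transfected with 5 μg pEF-GFP-RasGRP1 (or pEF-GFP), after 48 h given 100 nM DAG analogue or DMSO for 10 min at 37 °C, fixed in 4% paraformaldehyde; GFP location imaged by confocal microscopy, at least five 0.45 μm slices per cell.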

In assay [9] the test system is Thymocyte. In words: Activation of ERK in wild type mouse thymocytes at 100 nM. The format is functional, cell-based. The procedure, abridged: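 Wild-type mouse thymocytes (RPMI 1640, 10% FBS) exposed 10 min to DAG analogue at 100, 10 or 1 nM, then lysed; phospho-Erk p44/p42 detected by immunoblot.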

The source made the active and inactive calls. The calls are words filed in the database; no cut-off is given here.

As to `CCCCCCCC(=O)O[C@H]1/C(=C/C(=O)OC)CC2C[C@H]([C@@H](CC)OC)OC(=O)C[C@H](O)C[C@@H]3CCC[C@H](C[C@H]4CCO[C@H](/C=C/C(C)(C)[C@]1(O)O2)O4)O3`, the result in [1], in assay [2], in assay [4], in [5], in [7] and in assay [8] was Active. Moreover, in [9], the outcome was Active. The outcome in [3] and in [6] was inactive.
As for `CCCCCCCC(=O)O[C@H]1/C(=C/C(=O)OC)CC2C[C@H]([C@H](O)CC)OC(=O)C[C@H](O)C[C@@H]3CCC[C@H](C[C@H]4CCO[C@H](/C=C/C(C)(C)[C@]1(O)O2)O4)O3`, the outcome in assay [1], in assay [2], in assay [4], in assay [5], in assay [7] and in [8] was Active. For the same compound, the outcome in assay [9] was Active. For the same compound, the result in [3] and in assay [6] was inactive.
`CCCCCCCCCCCCCC(=O)O[C@@H]1[C@@H](C)[C@@]2(O)[C@@H](C=C(CO)C[C@]3(O)C(=O)C(C)=C[C@@H]23)[C@@H]2C(C)(C)[C@]12OC(C)=O`: the outcome in [1], in assay [2], in assay [4], in [5], in [7] and in [8] was Active. The outcome in assay [9] was Active. The outcome in assay [3] and in assay [6] was inactive.
